Four molecules from publication PMC6697164 (Cancer discovery, 2019) can be followed below.

Assay [1] deals with TET2. Briefly: Total TET activity. Type of assay: cell-based, human. The settings on record: inhibitor 10 nM for 1 hr prior to FLT3L stimulation for 30 minutes; CD34+ stem/early progenitors; three biological replicates. The procedure, abridged: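 Healthy-donor CD34+ cells, CliniMACS-purified, cultured 4 days in IMDM, 20% human serum, TPO/FLT3L/IL-3/IL-6 (20 ng/mL each), SCF 100 ng/mL. Cytokine-washed, held 4 hrs in IMDM/1% BSA, inhibitor 1 hr, then FLT3L (100 ng/ml) 30 min. Nuclear lysates (Bradford-normalised) on 5-mC-coated wells, 5-hmC detected fluorometrically. Standard curve 0–2 ng, ng/min/mg. Unstimulated and stimulated controls; mean ± SEM, three biological replicates.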

The test system of assay [2] is TET2. Briefly: TET2 activity and 5-hmC levels upon TPO or G-CSF stimulation. Type of assay: cell-based. The settings on record: Fig. S1A-D. The method in brief: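 Total TET activity was measured in nuclear lysates, with protein quantified by Bradford assay, using a fluorescence ELISA in which plate-coated 5-mC substrate is converted to 5-hmC and detected with an anti-5-hmC antibody. 5-hmC content was measured on 200 ng DNA per assay and expressed as a percentage of total DNA.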

In the case of `CC(C)(C)c1cc(NC(=O)Nc2ccc(-c3cn4c(n3)sc3cc(OCCN5CCOCC5)ccc34)cc2)no1` [AC2220], the “Effect on FLT3L-stimulated TET2 activity” value in the assay with TET2 [1] is “Inhibition of TET2 activity”.

Regarding `CNC(=O)c1cc(Oc2ccc(NC(=O)Nc3ccc(Cl)c(C(F)(F)F)c3)cc2)ccn1` [Sorafenib], the “Effect on FLT3L-stimulated TET2 activity” value with TET2 [1] is listed as “Inhibition of TET2 activity”.

As for TPO: cytokine thrombopoietin, in the assay on TET2 [2], the “5hm-C levels upon cytokine stimulation” value is “increased” and the “TET2 activity upon cytokine stimulation” value is recorded as “increased”.

B1: G-CSF: cytokine granulocyte colony stimulation factor (protein, UniProt P09919 31-207, looked up)
Granulocyte …: TPLGPASSLPQSFLLKCLEQVRKIQGDGAALQEKLVSECATYKLCHPEELVLLGHSLGIPWAPLSSCPSQALQLAGCLSQLHSGLFLYQGLLQALEGISPELGPTLDTLQLDVADFATTIWQQMEELGMAPALQPTQGAMPAFASAFQRRAGGVLVASHLQSFLEVSYRVLRHLAQP
With B1, in the assay with TET2 [2], the “5hm-C levels upon cytokine stimulation” value was “increased” and the “TET2 activity upon cytokine stimulation” value was “increased”.
